Experimental data reported in ChEMBL document CHEMBL1145801, “Inhibition of Cdc25 phosphatases by indolyldihydroxyquinones” (J Med Chem, 2003).
pIC50, pKi: −log10 of the molar value.

Legend:
[1] = target: T1, M-phase inducer phosphatase 1 (Homo sapiens, UniProt P30304); assay: Eight point inhibitory concentration against Cell division cycle 25A was determined
T1 sequence (P30304 whole entry): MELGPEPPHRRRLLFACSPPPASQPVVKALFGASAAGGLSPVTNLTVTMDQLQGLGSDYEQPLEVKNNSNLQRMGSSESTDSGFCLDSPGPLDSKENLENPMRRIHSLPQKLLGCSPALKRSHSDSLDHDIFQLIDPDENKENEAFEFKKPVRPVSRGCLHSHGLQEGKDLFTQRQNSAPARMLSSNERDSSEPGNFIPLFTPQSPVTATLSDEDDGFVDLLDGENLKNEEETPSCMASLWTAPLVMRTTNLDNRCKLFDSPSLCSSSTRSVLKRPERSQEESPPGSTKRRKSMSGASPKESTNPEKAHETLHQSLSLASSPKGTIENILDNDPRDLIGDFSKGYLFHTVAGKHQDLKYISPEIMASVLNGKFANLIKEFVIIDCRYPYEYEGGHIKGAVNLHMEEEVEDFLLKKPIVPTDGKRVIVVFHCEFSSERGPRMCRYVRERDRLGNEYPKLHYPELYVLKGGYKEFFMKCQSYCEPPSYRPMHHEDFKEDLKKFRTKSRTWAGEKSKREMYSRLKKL
Outline: (§1)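 Phosphatase activity measured with 3-O-methylfluorescein phosphate at 50 μM (~5 × Km), product formation followed at 477 nm by UV-vis under initial velocity conditions (2–5% turnover) in time-dependent assays. Eight inhibitor concentrations were used, and IC50 was obtained by fitting to a dose–response equation.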

[2] = target: T2, M-phase inducer phosphatase 2 (Homo sapiens) (UniProt P30305); assay: Percent inhibition of cell division cycle 25B at 50 uM
T2 sequence (whole entry): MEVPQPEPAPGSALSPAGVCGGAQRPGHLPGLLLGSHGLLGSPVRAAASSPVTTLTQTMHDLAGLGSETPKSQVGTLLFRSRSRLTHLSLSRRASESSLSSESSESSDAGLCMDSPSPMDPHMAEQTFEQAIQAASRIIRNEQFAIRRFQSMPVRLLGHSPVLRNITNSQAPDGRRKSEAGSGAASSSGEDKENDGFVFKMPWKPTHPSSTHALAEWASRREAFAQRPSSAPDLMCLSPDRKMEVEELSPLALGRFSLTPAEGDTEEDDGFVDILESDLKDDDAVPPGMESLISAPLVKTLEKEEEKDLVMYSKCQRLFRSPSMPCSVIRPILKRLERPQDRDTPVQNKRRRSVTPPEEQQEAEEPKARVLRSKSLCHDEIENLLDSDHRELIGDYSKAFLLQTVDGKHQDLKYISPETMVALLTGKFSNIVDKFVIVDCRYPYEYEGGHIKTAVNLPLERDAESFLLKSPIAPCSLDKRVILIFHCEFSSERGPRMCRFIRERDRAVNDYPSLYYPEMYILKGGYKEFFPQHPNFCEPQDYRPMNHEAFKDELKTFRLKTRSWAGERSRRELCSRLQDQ
Outline: (§2)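 Single-point screen at 50 μM inhibitor against Cdc25A, Cdc25B or Cdc25C with 50 μM 3-O-methylfluorescein phosphate, product followed at 477 nm in time-dependent assays. Activity was compared with a simultaneous no-inhibitor control, and selected compounds were run in duplicate (average error ±7%).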

[3] = target: T3, M-phase inducer phosphatase 1 (Homo sapiens) (UniProt P30304); assay: Percent inhibition of cell division cycle 25A at 50 uM; outline: as §2
T3 sequence (whole entry): T1 sequence (P30304 whole entry)

[4] = target: T4, M-phase inducer phosphatase 3 (Homo sapiens) (UniProt P30307); assay: Percent inhibition against Cdc25C phosphatase at 50 uM of compound; outline: as §2
T4 sequence (whole entry): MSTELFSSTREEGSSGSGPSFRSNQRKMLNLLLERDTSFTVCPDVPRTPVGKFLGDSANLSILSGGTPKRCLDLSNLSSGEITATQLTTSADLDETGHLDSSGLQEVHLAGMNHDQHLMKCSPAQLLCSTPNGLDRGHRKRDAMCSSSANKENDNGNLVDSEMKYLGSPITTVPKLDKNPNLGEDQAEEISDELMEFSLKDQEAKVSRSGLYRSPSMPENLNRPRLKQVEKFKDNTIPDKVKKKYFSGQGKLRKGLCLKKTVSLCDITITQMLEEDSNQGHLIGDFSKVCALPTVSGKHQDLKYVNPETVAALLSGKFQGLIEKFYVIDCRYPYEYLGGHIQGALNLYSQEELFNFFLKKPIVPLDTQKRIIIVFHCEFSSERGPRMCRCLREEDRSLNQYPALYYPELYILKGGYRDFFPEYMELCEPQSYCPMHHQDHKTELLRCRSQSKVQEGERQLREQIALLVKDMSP

[5] = target: T5, M-phase inducer phosphatase 2 (Homo sapiens, UniProt P30305); assay: Inhibitory constant of compound against Cell division cycle 25B was determined
[6] = target: T6, M-phase inducer phosphatase 3 (Homo sapiens, UniProt P30307); assay: Eight point inhibitory concentration against Cell division cycle 25 degree C was determined; outline: as §1
T6 sequence (P30307 whole entry): T4 sequence (whole entry)

[7] = target: T7, M-phase inducer phosphatase 2 (Homo sapiens, UniProt P30305); assay: Eight point inhibitory concentration against Cell division cycle 25B was determined
T7 sequence (P30305 whole entry): T2 sequence (whole entry)
Outline: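 Cdc25B activity read by UV-vis at 477 nm as product formed from 3-O-methylfluorescein phosphate (mFP) at 50 μM (~5 × Km), time-dependent, initial-velocity conditions (2–5% turnover); eight inhibitor concentrations, IC50 fitted to eq 1. Each reaction compared with a simultaneous no-inhibitor control; selected compounds run in duplicate.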

[8] = target: T4, M-phase inducer phosphatase 3 (Homo sapiens); assay: Percent inhibition of cell division cycle 25 degree C at 50 uM; outline: as §2
[9] = target: T8, M-phase inducer phosphatase 2 (Homo sapiens, UniProt P30305, F489A); assay: Inhibitory concentration of compound against mutant F475A of Cell division cycle 25B was determined
Outline: (§3)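 Cdc25B catalytic-domain point mutants, a truncated form and wild type were assayed with 3-O-methylfluorescein phosphate as substrate, monitored at 477 nm under initial velocity conditions. Values are the mean of two separate determinations.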

[10] = target: T7, M-phase inducer phosphatase 2; assay: Inhibitory constant of compound against Cell division cycle 25B was determined using mFP as a substrate
[11] = target: M-phase inducer phosphatase 2 (Homo sapiens, UniProt P30305, Y542F); assay: Inhibitory concentration of compound against mutant Y528F of Cell division cycle 25B was determined; outline: as §3
[12] = target: T7, M-phase inducer phosphatase 2; assay: Inhibitory concentration of compound against Cell division cycle 25B was determined using CDK2-p-TpY/Cyclin A as a substrate
Outline: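 Cdc25B dephosphorylation of 300 nM Cdk2-pTpY/CycA protein substrate was run in time-dependent assays at eight inhibitor concentrations to give IC50. Reactions were quenched with TCA, and bovine serum albumin carrier (1 mg/mL) was added only after the quench so that it was absent during inhibitor exposure.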

[13] = target: M-phase inducer phosphatase 2 (Homo sapiens, UniProt P30305, R506L); assay: Inhibitory concentration of compound against mutant R492L of Cell division cycle 25B was determined; outline: as §3
[14] = target: M-phase inducer phosphatase 2 (Homo sapiens, UniProt P30305, E492Q); assay: Inhibitory concentration of compound against mutant E478Q of Cell division cycle 25B was determined; outline: as §3
[15] = target: T9, M-phase inducer phosphatase 2 (Homo sapiens, UniProt P30305, E488Q); assay: Inhibitory concentration of compound against mutant E474Q of Cell division cycle 25B was determined; outline: as §3
[16] = target: M-phase inducer phosphatase 2 (Homo sapiens, UniProt P30305, M545A); assay: Inhibitory concentration of compound against mutant M531A of Cell division cycle 25B was determined; outline: as §3
[17] = target: T10, M-phase inducer phosphatase 2 (Homo sapiens, UniProt P30305, R496L); assay: Inhibitory concentration of compound against mutant R482L of Cell division cycle 25B was determined; outline: as §3
[18] = target: T5, M-phase inducer phosphatase 2; assay: Inhibitory concentration of compound against truncated mutant of Cell division cycle 25B was determined; outline: as §3
[19] = target: M-phase inducer phosphatase 2 (Homo sapiens, UniProt P30305, R558L); assay: Inhibitory concentration of compound against mutant R544L of Cell division cycle 25B was determined; outline: as §3
[20] = target: T5, M-phase inducer phosphatase 2; assay: Inhibitory concentration of compound against mutant WT of Cell division cycle 25B was determined; outline: as §3
[21] = Inhibitory constant of compound against Cdc25 phosphatase was determined
[22] = target: T10, M-phase inducer phosphatase 2; assay: Inhibitory concentration of compound against mutant R482L of Cdc25B phosphatase was determined
Outline: (§4)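 Cdc25B catalytic domain constructs (wild-type, site-directed point mutants, truncated); activity with 3-O-methylfluorescein phosphate at 50 μM (~5 × Km), product read at 477 nm by UV-vis under initial velocity (2–5% turnover); eight inhibitor concentrations, IC50 fitted; values are mean of two determinations.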

[23] = target: T9, M-phase inducer phosphatase 2; assay: Inhibitory concentration of compound against mutant E474Q of Cdc25B phosphatase was determined; outline: as §4
[24] = target: T5, M-phase inducer phosphatase 2; assay: Inhibitory concentration of compound against mutant WT of Cdc25B phosphatase was determined; outline: as §4
[25] = target: T8, M-phase inducer phosphatase 2; assay: Inhibitory concentration of compound against mutant F475A of Cdc25B phosphatase was determined; outline: as §4
[26] = target: T7, M-phase inducer phosphatase 2; assay: Inhibitory concentration of compound against Cdc25B phosphatase was determined using CDK2-p-TpY/Cyclin A as a substrate
Outline: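 Cdc25B IC50 with Cdk2-pTpY/CycA protein substrate at 300 nM; eight inhibitor concentrations; time-dependent assays; 1 mg/mL BSA carrier added only after TCA quench, not during reaction.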

[27] = target: T7, M-phase inducer phosphatase 2; assay: Inhibitory constant of compound against Cdc25B phosphatase was determined using mFP as a substrate
[28] = target: T5, M-phase inducer phosphatase 2; assay: Inhibitory concentration of compound against truncated mutant of Cdc25B phosphatase was determined; outline: as §4

T9 sequence (P30305 whole entry E488Q): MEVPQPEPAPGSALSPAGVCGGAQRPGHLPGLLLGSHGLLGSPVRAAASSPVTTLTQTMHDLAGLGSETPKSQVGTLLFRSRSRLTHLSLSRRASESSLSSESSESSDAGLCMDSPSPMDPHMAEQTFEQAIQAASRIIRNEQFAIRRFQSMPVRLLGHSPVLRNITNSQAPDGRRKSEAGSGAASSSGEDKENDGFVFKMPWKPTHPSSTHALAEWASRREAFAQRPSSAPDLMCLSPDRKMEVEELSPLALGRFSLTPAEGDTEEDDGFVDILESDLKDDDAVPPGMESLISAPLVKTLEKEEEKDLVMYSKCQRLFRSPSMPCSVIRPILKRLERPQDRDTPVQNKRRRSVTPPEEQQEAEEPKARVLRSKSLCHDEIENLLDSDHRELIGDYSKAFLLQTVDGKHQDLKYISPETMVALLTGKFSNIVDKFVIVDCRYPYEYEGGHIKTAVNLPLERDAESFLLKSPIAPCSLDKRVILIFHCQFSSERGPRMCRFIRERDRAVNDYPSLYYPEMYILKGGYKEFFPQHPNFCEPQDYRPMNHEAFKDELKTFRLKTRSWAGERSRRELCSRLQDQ
T8 sequence (P30305 whole entry F489A, the tested form may be a part): as the sequence (P30305 whole entry E488Q) above, with Q488E, F489A counted along it
T10 sequence (P30305 whole entry R496L, the tested form may be a part): as the sequence (P30305 whole entry E488Q) above, with Q488E, R496L counted along it
M-phase inducer phosphatase 2 (Homo sapiens, UniProt P30305, Y542F), sequence (P30305 whole entry Y542F): as the sequence (P30305 whole entry E488Q) above, with Q488E, Y542F counted along it
M-phase inducer phosphatase 2 (Homo sapiens, UniProt P30305, R506L), sequence (P30305 whole entry R506L): as the sequence (P30305 whole entry E488Q) above, with Q488E, R506L counted along it
M-phase inducer phosphatase 2 (Homo sapiens, UniProt P30305, M545A), sequence (P30305 whole entry M545A): as the sequence (P30305 whole entry E488Q) above, with Q488E, M545A counted along it
M-phase inducer phosphatase 2 (Homo sapiens, UniProt P30305, R558L), sequence (P30305 whole entry R558L): as the sequence (P30305 whole entry E488Q) above, with Q488E, R558L counted along it
M-phase inducer phosphatase 2 (Homo sapiens, UniProt P30305, E492Q), sequence (P30305 whole entry E492Q): as the sequence (P30305 whole entry E488Q) above, with Q488E, E492Q counted along it

Row | SMILES | pIC50 [1] | inhibition [2] [%] | inhibition [3] [%] | pIC50 [6] | pIC50 [7] | inhibition [8] [%] | further results
1 | Cc1ccc2[nH]cc(C3=C(O)C(O)=CC(=O)C3=O)c2c1 | 5.09 | 61 | 100 | – | – | – | inhibition [4]: 55%
2 | CCCc1cccc2c(C3=C(O)C(O)=CC(=O)C3=O)c[nH]c12 | 5.38 | 23 | 72 | < 4.30 | 4.23 | 79 | –
3 | CC(C)=CCC/C(C)=C/CC/C(C)=C/Cc1c(Cl)cc(Cl)c2c(C3=C(O)C(O)=CC(=O)C3=O)c[nH]c12 | – | – | – | – | – | – | pKi [21]: 6.33
4 | O=C1C=C(O)C(=O)C(c2c[nH]c3ccccc23)=C1O | 4.60 | 75 | 33 | 4.52 | 4.74 | 69 | pIC50 [22]: 4.14; pIC50 [23]: 3.70; pIC50 [24]: 4.74; pIC50 [25]: 4.12; pIC50 [26]: < 4.30; pKi [27]: 4.89; pIC50 [28]: 4.47
5 | O=C1C=C(O)C(=O)C(c2c[nH]c3cc(Cl)ccc23)=C1O | 5.38 | 92 | 100 | 4.40 | 4.85 | 81 | –
6 | CC(C)=CCc1c(Cl)cc(Cl)c2c(C3=C(O)C(O)=CC(=O)C3=O)c[nH]c12 | 5.30 | – | – | 5.06 | 5.64 | – | pKi [10]: 6.37; pIC50 [12]: 5.07

Continued by rising pIC50 [1], values first:

Row | pIC50 [1] | inhibition [2] [%] | inhibition [3] [%] | pIC50 [6] | pIC50 [7] | inhibition [8] [%] | SMILES | further results
7 | 5.38 | 97 | 98 | 5.16 | 5.38 | 85 | O=C1C=C(O)C(=O)C(c2c[nH]c3c(OCc4ccccc4)cccc23)=C1O | –
8 | 5.39 | 99 | 100 | 4.82 | 5.25 | 84 | CC(C)=CCc1cccc2c(C3=C(O)C(O)=CC(=O)C3=O)c[nH]c12 | pIC50 [9]: < 4.30; pKi [10]: 6.19; pIC50 [11]: 4.82; pIC50 [12]: 4.55; pIC50 [13]: 4.96; pIC50 [14]: 5.19; pIC50 [15]: < 4.30; pIC50 [16]: 5.19; pIC50 [17]: 4.40; pIC50 [18]: 4.48; pIC50 [19]: 4.92; pIC50 [20]: 5.19
9 | 5.60 | 92 | 99 | 4.57 | 5.60 | 91 | O=C1C=C(O)C(=O)C(c2c[nH]c3c(-c4ccccc4)cccc23)=C1O | –
10 | 5.62 | 89 | 96 | 5.46 | 5.62 | 85 | CC(C)=CCC/C(C)=C/CC/C(C)=C/Cc1cccc2c(C3=C(O)C(O)=CC(=O)C3=O)c[nH]c12 | pKi [5]: 6.19
11 | 6.00 | 97 | 100 | 5.46 | 6.00 | 94 | Cc1ccccc1Cc1cccc2c(C3=C(O)C(O)=CC(=O)C3=O)c[nH]c12 | –
